Screening results: PubChem BioAssay, several laboratories
An excerpt weighted towards active compounds, which were near 12% of everything screened.
Dynein transport = dynein cargo transport inhibition | 220,000 tested, 0.47% active | z-score, hits read low | 3617.4 mouse cells, GR-EGFP nuclear translocation imaging; test concentration mostly 20 µM; stimulated with dexamethasone, 1 µM; stronger effect = lower value;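 active = plate z-score of nuclear minus cytoplasmic receptor signal below a set negative limit, without overly bright fluorescence or cell loss, cut at about -3.5 in these data, passing the limit was not always enough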;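 note: z-score of nuclear minus cytoplasmic ring GR-EGFP intensity difference per well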
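Buffer or medium: tetracycline-free induction medium containing charcoal-stripped FBS / Reagent: dexamethasone agonist, 1.0 µM final, for 30 min / Technique: automated 10x imaging of fixed Hoechst-stained cells / Times: induction 48 h, compound 1 h, agonist 30 min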
Lmaj promast = reduces viability of Leishmania major promastigotes. resazurin fluorescence viability. AID 1063. inhibition, % at 10 µM. 200,000 tested, 9% active; in the data active = inhibition above about 50%;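 note: promastigotes grown with compound for 44 hours at 28 °C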
Autophagy mod = alters autophagy in cells | MEF GFP-LC3 puncta imaging; test concentration mostly 10 µM | AID 463193 | calls only at 10 µM (by protocol) | 190,000 tested, 0.98% active;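 active = percentage of spot-positive cells more than 3 SD above its plate mean, without a fluorescence outlier flag or 80% toxicity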;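 note: spot-positive cell cutoff set from DMSO-treated cells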
MT stabilizer = microtubule stabilizers in HeLa cells; HeLa tubulin immunostaining HCS, 24 h; share of cells brighter than vehicle mean+2SD; % tubulin-high responders, % at 10 µM; 200,000 tested, 0.83% active;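 active = plate Z-score above 3 for both tubulin-high and condensed-nucleus cell shares, with cell loss under 80%, at 10 µM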;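 note: anti alpha tubulin signal scored within the nucleus-defined area of each cell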
bCat nuc transl = modulators of beta-catenin nuclear translocation | 190,000 tested, 0.3% active | AID 1665 | HeLa beta-catenin nuclear translocation, immunofluorescence imaging | nuclear translocation activity, % at 5 µM;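 active = nuclear translocation activity above 50% at 5 µM, with a well cell count of 50 or more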;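 note: per-cell ratio of nuclear to cytoplasmic median beta-catenin stain intensity; plate controls were DMSO negative control for no effect and GSK-3 inhibitor IX positive control for full effect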
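System: HeLa cells, endogenous beta-catenin; compound dosing: 5 µM primary single dose, 0.1% DMSO, 0.02–20 µM confirmation series; incubation: 24 h compound exposure at 37°C, 5% CO2; signal: beta-catenin immunofluorescence imaging with DAPI; evaluation: % activation, nuclear-to-cytoplasmic median beta-catenin signal ratio per cell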
CHOP inhibitor = inhibitors of CHOP induction in ER stress response | 220,000 tested, 3.8% active | inhibition, % at 10 µM | CHO-K1 CHOP-promoter luciferase, tunicamycin-induced, 15-18 h;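 active = compounds that reduced the stress-induced luciferase reporter signal by more than about 70% of percent inhibition, limit read from the data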;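 note: 0% = tunicamycin plus vehicle and 100% = wells without tunicamycin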
Active calls of the source: *; i = inactive; . = no result shown; + = active, no number.

SMILES	Dynein transport	Lmaj promast	Autophagy mod	MT stabilizer	bCat nuc transl	CHOP inhibitor
COC(=O)c1sccc1-n1cccc1C(=O)C(=O)N1CCOCC1	2.7	4.3	i	2.9	0.9	6.6
Cc1c(Cl)cccc1NC(=O)CCCN1C(=O)CCC1=O	2.71	-6.7	i	3.1	.	32.2
COc1ccc2[nH]c(C)c(CCNC(=S)Nc3cccc(C)c3C)c2c1	-0.759	61.1*	i	2.7	-3.0	14.3
CC(NS(=O)(=O)/C=C/c1ccccc1)C(=O)O (stereo unspecified)	0.142	6.0	i	1.6	-0.6	85.8*
COC(=O)C1CCC(C)(C(=O)Nc2ccccc2)C1(C)C (stereo unspecified)	-0.282	-7.1	i	4.4	-1.5	3.8
CCCCN1/C(=C/c2ccc3ccccc3[n+]2CC)Sc2ccccc21	0.13	100.4*	+	7.9	1.3	84.4*
Cc1n[nH]c(C)c1S(=O)(=O)N(CC(=O)Nc1ccc2c(c1)OCCO2)c1ccc(C(C)C)cc1	1.76	56.4*	i	2.1	1.1	40.2
CC1CCc2nc(NC(=O)C3CC3)sc2C1 (stereo unspecified)	3.78	22.1	i	2.1	-1.2	-8.8
CCN(CC)C(=O)COc1ccc(Br)cc1Cl	-0.158	-4.7	i	1.7	.	26.1
COc1ccc(C(=O)c2sc3nc(-c4ccccc4)ccc3c2N)cc1OC	-1.79	-2.4	i	1.8	4.3	54.4
CCN(Cc1cc2ccccc2[nH]c1=O)C(=O)C1CCCCC1	0.846	2.2	i	1.6	1.0	-19.5
O=C(CSc1nnc(-c2ccncc2)n1Cc1ccco1)Nc1nccs1	-0.302	-3.3	i	2.7	-3.5	26.4
Cc1sc(NC(=O)CSc2nc(N)n(CC(=O)c3ccccc3)n2)c(C#N)c1C	-1.68	-7.0	i	2.5	1.0	29.6
CCOC(=O)c1cnc(Nc2nc3ccccc3o2)nc1CN1CCN(C)CC1	0.315	76.5*	i	1.9	-2.1	-7.4
COc1ccc(/C=C/S(=O)(=O)NCc2ccccc2)cc1OC	0.171	-10.8	i	2.5	-0.8	8.3
CCCCn1c2c(c(=N)c3ccccc31)CCC2	0.768	.	.	.	1.6	10.2
COc1ccccc1N/C=C(\C#N)c1nc2ccccc2[nH]1	1.21	-3.2	i	1.5	-1.3	55.7
CCN1C(=C2C(=O)c3ccccc3C2=O)C=Cc2ccccc21	0.684	27.0	i	1.5	-3.7	-11.8
COc1ccc(CN2CCN(C(=O)c3ccco3)CC2)cc1OC	-0.415	-4.0	i	2.9	-3.2	-3.8
Cc1cc(Oc2ccc(=O)n(C)n2)nc(SCc2ccccc2)n1	0.0569	-4.6	i	2.4	-2.0	2.8
CC(=O)c1ccccc1OCCCN1CCCCC1	0.182	89.5*	i	4.5	3.7	9.2
CCc1nnc(NC(=O)c2cccc(C(=O)Nc3nnc(CC)s3)n2)s1	0.279	99.4*	i	4.9	0.0	62.6
COc1ccc2c(c1)c(=O)c(C(=O)c1ccccc1)cn2Cc1ccccc1	2.07	49.0	i	17.1*	-0.7	1.2
OCCCn1c(-c2ccccc2)csc1=Nc1ccccc1	-1.02	12.7	i	3.2	2.1	24.4
c1ccc(OCc2nc(-c3ccncc3)no2)cc1	0.583	-3.4	i	3.0	-1.5	-5.2
SMILES	Dynein transport	Lmaj promast	Autophagy mod	MT stabilizer	bCat nuc transl	CHOP inhibitor
COc1ccc2cc(CN(CCc3ccccc3)Cc3nnnn3Cc3ccco3)c(=O)[nH]c2c1	-0.206	100.0*	i	4.2	-3.0	20.3
CCc1nnc(NC(=O)c2ccc(S(=O)(=O)N(C)c3ccccc3)cc2)o1	1.05	82.8*	i	3.3	-0.8	36.2
CCN1CCN(C(=O)c2cnn3c(C(F)F)cc(-c4ccc(C)cc4)nc23)CC1	0.512	98.3*	i	3.0	-5.0	21.0
CCn1c(Cn2nnc(-c3ccccc3)n2)nnc1SCC(=O)Nc1ccccc1	-1.39	6.1	i	4.5	-5.2	88.1*
CCOc1ccc2ncc(S(=O)(=O)c3ccccc3)c(N3CCN(c4ccc(OC)cc4)CC3)c2c1	-0.433	99.5*	i	2.3	.	26.5
COC(=O)C1=C(C(=O)OC)SC2(S1)C(C(=O)OC)=C(C(=O)OC)SC1=C2c2cc(C)ccc2NC1(C)C	0.0936	26.0	i	3.1	2.0	73.2*
COCC(=O)N1CCCC(C(=O)c2ccc3c4c(cccc24)CC3)C1 (stereo unspecified)	-0.605	-1.9	i	1.1	0.9	16.4
COc1ccccc1OCC(=O)OCC(=O)Nc1sccc1C(N)=O	0.0841	53.1*	i	2.2	.	0.2
COc1ccc(OCC(=O)Nc2ccc3c(c2)nc(CCN2CCOCC2)n3C)cc1	0.012	52.1*	i	6.6	-2.2	3.6
O=C(Nc1ccc(Cl)cc1)Nc1cccc(C(=O)O)c1	-0.016	-5.8	i	1.7	1.1	79.4*
Cc1c(Cl)cccc1NC(=O)CSc1nnc(C)n1-c1ccccc1	2.25	-11.3	i	2.3	-3.0	21.6
O=[N+]([O-])c1ccc(C2CCCC/C2=N/OCc2ccc(F)cc2)c([N+](=O)[O-])c1 (stereo unspecified)	1.41	54.3*	i	2.5	.	19.5
COc1ccc2[nH]c(-c3cccc(F)c3)cc(=O)c2c1	-2.02	4.2	i	13.0	.	-56.2
O=S1(=O)NC(=NCCc2ccccn2)c2ccccc21	0.567	-1.7	i	3.6	-0.6	-1.8
COc1ccc(C(=O)NC(=S)NNC(=O)CNC(=O)C2CCCCC2)cc1	0.911	0.8	i	1.6	-1.5	14.3
O=Cc1ccccc1OCCOc1ccccc1C=O	1.16	71.8*	+	3.7	.	-31.9
CC1CCCCC1NC(=O)c1ccc2c(c1)[nH]c(=O)n2C1CCCC1 (stereo unspecified)	0.152	-2.4	i	2.5	0.4	32.2
Cc1sc(NC(=O)CN2CCOCC2)nc1-c1ccc2c(c1)CCN2S(=O)(=O)c1ccccc1	-0.0335	97.0*	i	2.4	-0.5	72.5*
CN(C)CCCNC(=O)c1ccc(-c2nc(-c3ccc(Cl)cc3)cs2)cc1	-0.914	100.5*	i	92.6	3.6	-64.9
Cc1ccc(C(=O)O)cc1NC(=S)NC(=O)c1ccc([N+](=O)[O-])c(C)c1	-0.665	-8.3	i	4.6	-0.3	-5.1
O=C(COC(=O)C1=COCCO1)Nc1ccc(OC(F)F)cc1	-0.905	-2.7	i	3.3	-1.2	-23.7
